Experimental data from ChEMBL document CHEMBL1137008, “Cancer preventive agents 9. Betulinic acid derivatives as potent cancer chemopreventive agents” (Bioorg Med Chem Lett, 2009).

How the values were obtained:
[1] = Cytotoxicity against human Raji cells assessed as cell viability at 10 molar ratio after 48 hrs by trypan blue staining method; format: cell-based; details: read-out: Activity
Procedure, shortened: (§1)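 Raji cells (EBV genome-carrying, Burkitt's lymphoma) grown in RPMI-1640 with 10% FBS; incubated 48 h at 37 °C with 4 mM n-butyric acid, 32 pM TPA and test compound in DMSO at stated compound/TPA molar ratio; viability determined by Trypan blue staining.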

Raji [2] = assay: Inhibition of TPA-induced EBV-early antigen activation in human Raji cells assessed as EA induction at 500 molar ratio after 48 hrs relative to TPA; format: cell-based; set-up: scale not given: the % may be the effect or the level left; details: human gammaherpesvirus 4
Procedure, shortened: (§2)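 Raji cells (virus non-producer, spontaneous EA activation <0.1%) incubated 48 h at 37 °C with 4 mM n-butyric acid plus 32 pM TPA and compound in DMSO; smears stained by indirect immunofluorescence with NPC patient EBV-EA-positive serum, ≥500 cells counted; EA-positive cells expressed relative to butyrate+TPA control (100%); triplicates; IC50 as mol ratio to 32 pmol TPA.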

Raji [3] = assay: Inhibition of TPA-induced EBV-early antigen activation in human Raji cells assessed as EA induction at 10 molar ratio after 48 hrs relative to TPA; format: cell-based; set-up: scale not given: the % may be the effect or the level left; details: human gammaherpesvirus 4; procedure, shortened: as §2
Raji [4] = assay: Inhibition of TPA-induced EBV-early antigen activation in human Raji cells assessed as EA induction at 1000 molar ratio after 48 hrs relative to TPA; format: cell-based; set-up: scale not given: the % may be the effect or the level left; details: human gammaherpesvirus 4; procedure, shortened: as §2
Raji [5] = assay: Inhibition of TPA-induced EBV-early antigen activation in human Raji cells assessed as EA induction at 100 molar ratio after 48 hrs relative to TPA; format: cell-based; set-up: scale not given: the % may be the effect or the level left; details: human gammaherpesvirus 4; procedure, shortened: as §2
[6] = Cytotoxicity against human Raji cells assessed as cell viability at 500 molar ratio after 48 hrs by trypan blue staining method; format: cell-based; details: read-out: Activity; procedure, shortened: as §1
[7] = Inhibition of TPA-induced EBV-early antigen activation in human Raji cells assessed as EA induction after 48 hrs relative to TPA; format: cell-based, human gammaherpesvirus 4; procedure, shortened: as §2
[8] = Cytotoxicity against human Raji cells assessed as cell viability at 1000 molar ratio after 48 hrs by trypan blue staining method; format: cell-based; details: read-out: Activity; procedure, shortened: as §1
[9] = Cytotoxicity against human Raji cells assessed as cell viability at 100 molar ratio after 48 hrs by trypan blue staining method; format: cell-based; details: read-out: Activity; procedure, shortened: as §1

Row | IC50 [7] | Structure (SMILES) | viability at 48 h, 10 molar ratio [1] | Activity (Raji [2]) | Activity (Raji [3]) | Activity (Raji [4]) | Activity (Raji [5]) | viability at 48 h, 500 molar ratio [6] | viability at 48 h, 1000 molar ratio [8] | viability at 48 h, 100 molar ratio [9]
1 | 295 molar ratio | C=C(C)[C@@H]1CC[C@]2(C(=O)O)CC[C@]3(C)[C@H](CC[C@@H]4[C@@]5(C)CC[C@H](OC(=O)/C=C/C=C/C)C(C)(C)[C@@H]5CC[C@]43C)[C@@H]12 | > 80% | 25.7% | 90.2% | 0% | 65.7% | > 80% | 70% | > 80%
2 | 299 molar ratio | C=C(C)[C@@H]1CC[C@]2(C(=O)O)CC[C@]3(C)[C@H](CC[C@@H]4[C@@]5(C)CC[C@H](OC(=O)/C=C/C)C(C)(C)[C@@H]5CC[C@]43C)[C@@H]12 | > 80% | 26.2% | 91.6% | 0% | 66.7% | > 80% | 70% | > 80%
